The list is not random: actives were taken first. Their share in the collection is about 7.2%.
M1 ag – agonists of M1 muscarinic receptor; CHO-M1 cells, Fluo-4 calcium fluorescence, agonist mode; active compounds read high; B-score at 10 µM; actives 3% (n = 64,000);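 active = fluorescence rise, raw or as B-score row- and column-corrected plate score, outside the 99.7% band of its plate's samples, either direction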
HEK293 NFkB inh – lowers PMA/ionomycin-induced NF-kB signal in HEK293 cells. HEK-293 NF-kB luciferase reporter, luminescence. inhibition, % at 3 µM. actives 0.21% (n = 62,000). AID 465;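 active = inhibition above the mean of all tested compounds plus 3 SD, cut at about 40% in these data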;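 note: 0% = stimulated DMSO wells and 100% = 10 µM reference inhibitor 5653914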
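System – HEK-293 cells with stable firefly luciferase reporter driven by four HIV NF-kB elements · Doses – one dose, 3 µM · Schedule – 1 h compound pre-incubation, 16 h PMA/ionomycin at 37 °C · Technique – luminescence from luciferase substrate reagent · Measure – percent inhibition normalized per plate to DMSO and reference-inhibitor controls · Replicates – tested once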
hDAT+cocaine – changed human dopamine transporter uptake under cocaine IC80. Q01959. LLC-PK1 hDAT cells, [14C]-dopamine uptake with cocaine IC80; actives deviate in either direction. B-score at 10 µM. actives 1.3% (n = 110,000). AID 449768;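 active = Z score or B-score, a plate-position-corrected score, falls beyond the plate's 99.7% confidence bounds, in either direction; inactive = both scores lie inside the 99.7% bounds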;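 note: scored against the spread of the other compound wells on the same plate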
M1 antag – antagonists of rat M1 muscarinic receptor. AID 628. P08482. actives 3.4% (n = 64,000). B-score at 10 µM. CHO-M1 cells, Fluo-4 calcium, ACh EC80 antagonist mode; active compounds read low;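 active = calcium fluorescence response, raw or row-and-column corrected B-score, differing from the plate sample mean either way at a set confidence level, mostly lower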
D1 mod – allosteric modulators of human D1 dopamine receptor; actives 5.9% (n = 58,000); HEK293 D1, CRE-luciferase, dopamine EC30 potentiation; actives deviate in either direction; B-score at 10 µM; P21728;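 active = luminescence count or its row- and column-corrected plate score outside the 99.7% band of the plate's sample wells, on either side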
BAP1 block – human BAP1 deubiquitinase inhibition. calls only at 20 µM. recombinant BAP1, Ub-AMC hydrolysis fluorescence kinetic; active compounds read low. Q92560. actives 0.48% (n = 72,000);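 active = activity remaining at or below 50% of control, provided the compound also passes the data quality filters; inactive = the rest, including low values that fail the filters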;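 note: 100% = DMSO wells rate and 0% = substrate alone blank rate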
Target sequence (Q92560 whole entry, looked up): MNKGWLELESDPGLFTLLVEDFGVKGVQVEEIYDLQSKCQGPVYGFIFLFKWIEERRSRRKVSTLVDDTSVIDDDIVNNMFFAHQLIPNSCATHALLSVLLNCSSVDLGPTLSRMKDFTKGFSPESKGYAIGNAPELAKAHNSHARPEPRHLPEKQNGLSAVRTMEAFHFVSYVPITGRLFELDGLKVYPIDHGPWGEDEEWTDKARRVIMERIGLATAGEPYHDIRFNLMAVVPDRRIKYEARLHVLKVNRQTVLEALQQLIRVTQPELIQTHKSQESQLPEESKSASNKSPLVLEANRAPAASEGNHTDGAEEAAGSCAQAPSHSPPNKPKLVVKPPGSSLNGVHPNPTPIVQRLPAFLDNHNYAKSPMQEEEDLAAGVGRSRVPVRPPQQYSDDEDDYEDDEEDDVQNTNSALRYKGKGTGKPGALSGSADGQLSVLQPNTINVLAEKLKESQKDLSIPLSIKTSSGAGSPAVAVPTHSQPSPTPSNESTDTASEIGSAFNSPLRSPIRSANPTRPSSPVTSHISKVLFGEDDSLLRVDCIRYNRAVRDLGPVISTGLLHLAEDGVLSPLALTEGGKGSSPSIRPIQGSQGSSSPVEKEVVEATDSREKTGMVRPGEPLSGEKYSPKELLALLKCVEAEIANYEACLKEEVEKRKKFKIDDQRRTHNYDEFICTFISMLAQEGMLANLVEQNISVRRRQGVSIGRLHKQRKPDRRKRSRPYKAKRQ
M1 antag conf – M1 muscarinic receptor (rat) antagonism, confirmed; shares compounds with M1 antag; CHO-M1 cells, Fluo-4 calcium, ACh EC80 antagonism; active compounds read low; calcium response (max-min fluorescence) at 10 µM; actives 43% (n = 1,700); AID 677;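 active = calcium response below the same-plate mean of wells given acetylcholine alone at its 80%-effect dose, minus 3 SD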;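 note: raw fluorescence intensity difference in arbitrary instrument units and not normalized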
mGluR4 antag – mGluR4 (human) activity, M1 antagonist secondary assay; fluorescence response (max-min) at 10 µM; AID 678; shares compounds with M1 antag; CHO-mGluR4 calcium flux, Fluo-4 fluorescence, glutamate EC80; active compounds read low; actives 0.9% (n = 1,700);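 active = fluorescence response below the plate's average for near-maximal glutamate wells, less 3 SD of those wells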;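 note: raw unnormalized fluorescence span taken in the window right after glutamate addition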
Starred values were filed as active, the others as inactive.

How did CCOC(=O)CSc1nc(N)c(C#N)c(-c2ccc(OCC)cc2)c1C#N do in these assays?
M1 ag: -0.294; HEK293 NFkB inh: -5.6; hDAT+cocaine: 1.2; M1 antag: 0.0322; D1 mod: 0.726; BAP1 block: inactive

How did COCCN(C(=O)Cn1nnc2ccccc21)C(C(=O)NC1CCCC1)c1cccc(OC)c1OC (centres undefined) do in these assays?
M1 ag: -0.324; HEK293 NFkB inh: 23.1; hDAT+cocaine: 1.05; M1 antag: -3.94*; D1 mod: -1.14; BAP1 block: inactive; M1 antag conf: 600; mGluR4 antag: 217

Results for FC(F)(F)c1cc(-c2ccccc2)nc(N2CCCCC2)n1 ?
M1 ag: -1.62; HEK293 NFkB inh: 13.4; hDAT+cocaine: -0.662; M1 antag: -0.0459; D1 mod: 0.474

What do the screens show for `Cc1ccc(Cn2nnc3c(=O)n(CC(=O)N4CCN(c5ccccc5)CC4)cnc32)cc1`?
M1 ag: -2.49; HEK293 NFkB inh: 9.8; hDAT+cocaine: 0.663; M1 antag: -4.74*; D1 mod: -0.42; BAP1 block: inactive; M1 antag conf: 656; mGluR4 antag: 205

How did CSc1nc2ccccc2n1C(=O)NC1CCCCC1 do in these assays?
M1 ag: -0.0192; HEK293 NFkB inh: 11.1; hDAT+cocaine: 0.913; M1 antag: -4.33*; D1 mod: 0.588; BAP1 block: inactive; M1 antag conf: 581; mGluR4 antag: 200

Results for CCOCCCn1c(=NC(C)=O)c(C(=O)OCC)cc2c(=O)n3ccccc3nc21 ?
M1 ag: -0.532; HEK293 NFkB inh: 13.1; hDAT+cocaine: 0.356; M1 antag: 0.16; D1 mod: 0.469; BAP1 block: inactive

How did CC(Oc1ccc(Cl)cc1Cl)C(=O)Nc1cccnc1 (centres undefined) do in these assays?
hDAT+cocaine: 0.827

Results for Cc1cc(NC(=O)COc2cccc(C)c2C)no1 ?
M1 ag: -0.135; HEK293 NFkB inh: 15.6; hDAT+cocaine: 0.0316; M1 antag: 0.182; D1 mod: 0.511; BAP1 block: inactive

Results for Cc1ccc(-n2c(C)cc(C(=O)OCC(=O)N(CC(C)C)C3CCS(=O)(=O)C3)c2C)cc1 (centres undefined) ?
M1 ag: 0.109; HEK293 NFkB inh: 22.8; hDAT+cocaine: 0.888; M1 antag: 0.0793; D1 mod: -1.32; BAP1 block: inactive

What do the screens show for `CCN(CC)CCOC(=O)c1ccc(NC(=O)COc2cc(=O)n(CC)c3ccccc23)cc1`?
M1 ag: 1.24; HEK293 NFkB inh: 5.1; hDAT+cocaine: 1.09; M1 antag: -3.42*; D1 mod: -0.928; BAP1 block: inactive; M1 antag conf: 576*; mGluR4 antag: 184

Results for O=[N+]([O-])c1ccc(N2CCCCC2)cc1NCCc1ccccc1 ?
BAP1 block: inactive

How did COc1ccc(O)c(CN2CCN(C/C=C/c3ccccc3)CC2)c1 do in these assays?
M1 ag: -2.45; HEK293 NFkB inh: 7.0; hDAT+cocaine: 0.696; M1 antag: -10.6*; BAP1 block: inactive; M1 antag conf: 454*; mGluR4 antag: 187

What do the screens show for `CCOC(=O)c1ccc(-n2c(C)nc3c(cnn3-c3ccc(Cl)cc3)c2=O)cc1`?
hDAT+cocaine: 0.967

What do the screens show for `CCOc1cc(C#N)c(NC(=O)c2ccco2)cc1OCC`?
M1 ag: 0.726; HEK293 NFkB inh: 14.8; hDAT+cocaine: -0.72; M1 antag: -11.1*; D1 mod: 0.784; BAP1 block: inactive; M1 antag conf: 623; mGluR4 antag: 185

What do the screens show for `CCC(=Nc1ccc(Cc2ccncc2)cc1)c1c(O)n(C)c(=O)n(C)c1=O`?
M1 ag: 7.65; HEK293 NFkB inh: 19.2; M1 antag: -2.87*; D1 mod: -0.482; BAP1 block: inactive; M1 antag conf: 548*; mGluR4 antag: 224

Compound activity from PubChem.
